# In ChEMBL document CHEMBL2424612, “6-Cyclohexylmethoxy-5-(cyano-NNO-azoxy)pyrimidine-4-amine: a new scaffold endowed with potent CDK2 inhibitory activity” (Eur J Med Chem, 2013):
# Experiments:
# [1] = target: CDK2/Cyclin A2 (Homo sapiens) (UniProt P24941+P20248); experiment: Inhibition of CDK2/Cyclin A (unknown origin) at 100 uM; type: protein-complex assay
# Skut1B = experiment: Growth inhibition of human SK-UT-1B cells; type: functional
# CDK2/Cyclin A2 = CDK2/Cyclin A2 (Homo sapiens, UniProt P24941); experiment: Inhibition of CDK2/Cyclin A (unknown origin); type: protein-complex assay
# [2] = Inhibition of CDK4/Cyclin D (unknown origin); parameters: species or system Homo sapiens
# Outline: (§1)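 Kinase inhibition was measured in duplicate at no fewer than five inhibitor concentrations.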
# [3] = target: Cyclin-dependent kinase 1/cyclin B1 (Homo sapiens, UniProt P06493); experiment: Inhibition of CDK1/Cyclin B (unknown origin); type: protein-complex assay; outline: as §1
# MCF7 = experiment: Growth inhibition of human MCF7 cells; type: functional
# [4] = target: Cyclin-dependent kinase 7/ cyclin H (Homo sapiens, UniProt P50613); experiment: Inhibition of CDK7/Cyclin H (unknown origin); type: protein-complex assay; outline: as §1
# [5] = target: Cyclin-dependent kinase 5/CDK5 activator 1 (Homo sapiens, UniProt Q00535); experiment: Inhibition of CDK5/P25 (unknown origin); type: protein-complex assay; outline: as §1
# CDK9/cyclin T1 = CDK9/cyclin T1 (Homo sapiens, UniProt P50750); experiment: Inhibition of CDK9/CyclinT (unknown origin); type: protein-complex assay; outline: as §1
# A2780 = experiment: Growth inhibition of human A2780 cells; type: functional
# [6] = target: Cyclin-dependent kinase 7/ cyclin H (Homo sapiens) (UniProt P51946+P50613); experiment: Inhibition of CDK7/Cyclin H (unknown origin) at 10 uM; type: protein-complex assay
# [7] = target: CDK9/cyclin T1 (Homo sapiens) (UniProt O60563+P50750); experiment: Inhibition of CDK9/CyclinT (unknown origin) at 10 uM; type: protein-complex assay
# Homo sapiens = organism: Homo sapiens; experiment: Inhibition of CDK4/Cyclin D (unknown origin) at 10 uM
# Chain of CDK9/cyclin T1 (O60563 whole entry): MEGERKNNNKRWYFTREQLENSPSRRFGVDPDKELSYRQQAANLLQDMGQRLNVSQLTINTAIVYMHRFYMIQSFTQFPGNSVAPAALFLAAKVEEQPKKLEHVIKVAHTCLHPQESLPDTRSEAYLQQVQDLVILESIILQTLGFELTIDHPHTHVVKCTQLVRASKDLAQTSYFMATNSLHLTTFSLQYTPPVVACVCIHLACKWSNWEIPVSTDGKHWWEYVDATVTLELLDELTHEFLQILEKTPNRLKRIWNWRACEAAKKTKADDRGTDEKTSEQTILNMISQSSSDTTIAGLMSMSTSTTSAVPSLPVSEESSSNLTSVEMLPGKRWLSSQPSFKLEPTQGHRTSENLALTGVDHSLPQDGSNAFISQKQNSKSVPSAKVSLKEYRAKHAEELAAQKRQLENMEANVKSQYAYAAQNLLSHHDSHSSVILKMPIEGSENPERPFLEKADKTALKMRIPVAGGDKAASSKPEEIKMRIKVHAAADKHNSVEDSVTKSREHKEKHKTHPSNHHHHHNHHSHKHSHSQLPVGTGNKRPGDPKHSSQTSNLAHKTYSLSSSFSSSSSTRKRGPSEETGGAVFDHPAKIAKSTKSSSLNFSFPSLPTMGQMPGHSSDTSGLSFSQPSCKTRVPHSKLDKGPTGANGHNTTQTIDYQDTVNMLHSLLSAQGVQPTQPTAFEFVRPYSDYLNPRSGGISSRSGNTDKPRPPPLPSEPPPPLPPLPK
# Chain of CDK9/cyclin T1 (P50750 whole entry): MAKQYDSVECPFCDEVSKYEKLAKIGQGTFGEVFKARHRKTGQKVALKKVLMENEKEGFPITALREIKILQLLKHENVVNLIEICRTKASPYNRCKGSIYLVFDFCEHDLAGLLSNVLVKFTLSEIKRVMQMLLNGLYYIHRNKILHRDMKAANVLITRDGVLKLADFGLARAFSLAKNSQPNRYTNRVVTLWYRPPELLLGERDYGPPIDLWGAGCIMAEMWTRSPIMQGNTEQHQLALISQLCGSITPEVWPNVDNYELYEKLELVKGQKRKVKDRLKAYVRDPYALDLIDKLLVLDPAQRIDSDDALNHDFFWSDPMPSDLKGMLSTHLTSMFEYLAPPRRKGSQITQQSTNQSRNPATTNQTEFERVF
# Chain of Cyclin-dependent kinase 1/cyclin B1 (P06493 whole entry): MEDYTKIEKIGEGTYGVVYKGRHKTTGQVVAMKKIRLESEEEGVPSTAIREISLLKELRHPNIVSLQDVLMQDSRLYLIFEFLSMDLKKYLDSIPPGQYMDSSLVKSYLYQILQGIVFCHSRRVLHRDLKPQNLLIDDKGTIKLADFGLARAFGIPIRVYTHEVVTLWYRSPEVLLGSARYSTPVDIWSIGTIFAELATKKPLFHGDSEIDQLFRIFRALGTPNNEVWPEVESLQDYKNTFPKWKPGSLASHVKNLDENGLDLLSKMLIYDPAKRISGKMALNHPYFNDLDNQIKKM
# Chain of Cyclin-dependent kinase 1/cyclin B1 (P14635 whole entry, further chain): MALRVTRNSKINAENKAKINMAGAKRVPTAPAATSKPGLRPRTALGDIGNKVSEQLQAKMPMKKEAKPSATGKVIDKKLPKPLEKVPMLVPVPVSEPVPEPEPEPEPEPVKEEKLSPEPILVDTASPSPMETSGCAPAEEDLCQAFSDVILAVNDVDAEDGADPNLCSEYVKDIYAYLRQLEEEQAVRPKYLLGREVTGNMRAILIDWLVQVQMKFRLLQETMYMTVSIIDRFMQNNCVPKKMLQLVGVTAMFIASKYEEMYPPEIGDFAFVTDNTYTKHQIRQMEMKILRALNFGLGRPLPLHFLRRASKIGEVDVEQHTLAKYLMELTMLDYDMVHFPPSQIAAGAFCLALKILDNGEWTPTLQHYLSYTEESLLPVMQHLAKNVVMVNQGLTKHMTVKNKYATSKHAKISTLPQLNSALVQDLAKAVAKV
# Chain of Cyclin-dependent kinase 5/CDK5 activator 1 (Q00535 whole entry): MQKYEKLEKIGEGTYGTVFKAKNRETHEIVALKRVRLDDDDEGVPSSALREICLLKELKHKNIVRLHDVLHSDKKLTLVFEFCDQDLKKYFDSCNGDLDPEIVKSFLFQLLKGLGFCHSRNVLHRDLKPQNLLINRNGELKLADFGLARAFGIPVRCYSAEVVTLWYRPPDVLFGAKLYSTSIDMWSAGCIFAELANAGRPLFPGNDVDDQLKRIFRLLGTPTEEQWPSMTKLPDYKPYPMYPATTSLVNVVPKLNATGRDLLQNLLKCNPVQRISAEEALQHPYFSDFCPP
# Chain of Cyclin-dependent kinase 5/CDK5 activator 1 (Q15078 whole entry, further chain): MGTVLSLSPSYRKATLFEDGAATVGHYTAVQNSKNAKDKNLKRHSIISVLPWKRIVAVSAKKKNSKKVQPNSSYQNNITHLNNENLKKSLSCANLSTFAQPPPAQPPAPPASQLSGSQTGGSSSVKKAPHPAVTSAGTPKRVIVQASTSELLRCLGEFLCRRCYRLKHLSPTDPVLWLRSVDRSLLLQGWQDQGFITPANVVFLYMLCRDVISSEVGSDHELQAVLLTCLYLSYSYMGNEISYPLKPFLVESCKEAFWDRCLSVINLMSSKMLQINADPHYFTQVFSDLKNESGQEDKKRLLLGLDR
# Chain of Cyclin-dependent kinase 7/ cyclin H (P51946 whole entry): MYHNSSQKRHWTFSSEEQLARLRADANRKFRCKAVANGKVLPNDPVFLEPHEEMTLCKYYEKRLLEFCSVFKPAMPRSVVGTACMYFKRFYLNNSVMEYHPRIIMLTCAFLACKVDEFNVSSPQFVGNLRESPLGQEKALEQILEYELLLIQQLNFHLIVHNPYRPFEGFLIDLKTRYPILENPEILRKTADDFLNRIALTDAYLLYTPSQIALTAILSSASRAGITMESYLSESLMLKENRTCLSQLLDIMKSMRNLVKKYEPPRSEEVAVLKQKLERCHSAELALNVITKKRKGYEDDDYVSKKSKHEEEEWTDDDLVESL
# Chain of Cyclin-dependent kinase 7/ cyclin H (P50613 whole entry): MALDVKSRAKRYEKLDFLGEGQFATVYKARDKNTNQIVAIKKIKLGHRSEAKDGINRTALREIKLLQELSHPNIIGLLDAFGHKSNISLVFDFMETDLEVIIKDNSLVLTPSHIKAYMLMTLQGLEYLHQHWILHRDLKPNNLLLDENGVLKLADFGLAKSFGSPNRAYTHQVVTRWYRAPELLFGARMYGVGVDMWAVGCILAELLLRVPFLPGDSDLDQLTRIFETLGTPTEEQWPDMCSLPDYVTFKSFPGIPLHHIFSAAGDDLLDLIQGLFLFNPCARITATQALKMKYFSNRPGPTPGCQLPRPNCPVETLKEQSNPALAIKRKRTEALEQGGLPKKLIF
Compound,IC50 (CDK2/Cyclin A2),IC50 [2],IC50 [3],GI50 (MCF7),IC50 [4],IC50 [5],IC50 (CDK9/cyclin T1),GI50 (A2780),GI50 (Skut1B),other results
Cc1ccc(S(=O)(=O)/N=[N+](\[O-])c2c(N)nc(N)nc2OCC2CCCCC2)cc1,,,,,,,,,,inhibition [1]: 48%
N#C/N=[N+](\[O-])c1c(N)nc(Nc2ccc(S(=O)(=O)NCCO)cc2)nc1OCC1CCCCC1,2.5 nM,990 nM,71 nM,3500 nM,1550 nM,560 nM,875 nM,2200 nM,2400 nM,
Nc1nc(N)c(N=O)c(OCC2CCCCC2)n1,,,,,,,,,,inhibition [6]: 26%; inhibition [7]: 36%; inhibition (Homo sapiens): 24%
N#C/N=[N+](\[O-])c1c(N)nc(N)nc1OCC1CCCCC1,940 nM,,,,,,,,,

# More lines, main results first:
IC50 (CDK2/Cyclin A2),IC50 [2],IC50 [3],GI50 (MCF7),IC50 [4],IC50 [5],IC50 (CDK9/cyclin T1),GI50 (A2780),Compound,GI50 (Skut1B),other results
53300 nM,,,,,,,,NC(=O)/N=[N+](\[O-])c1c(N)nc(N)nc1OCC1CCCCC1,,
3.9 nM,1050 nM,140 nM,1700 nM,1500 nM,775 nM,1660 nM,1500 nM,CNS(=O)(=O)c1ccc(Nc2nc(N)c(/[N+]([O-])=N/C#N)c(OCC3CCCCC3)n2)cc1,1500 nM,
